According to ChEMBL document CHEMBL1156982, “New 3-methylquinoxaline-2-carboxamide 1,4-di-N-oxide derivatives as anti-Mycobacterium tuberculosis agents” (Bioorg Med Chem, 2010):
≈ marks a conversion by molar mass, not a printed value.

Assays:
[1] = test system: Mycobacterium tuberculosis; assay: Antituberculosis activity against Mycobacterium tuberculosis H37Rv ATCC 27294; format: functional
[2] = test system: Mycobacterium tuberculosis; assay: Antituberculosis activity against Mycobacterium tuberculosis H37Rv ATCC 27294 after 4 days by microplate alamar blue assay; format: functional; conditions: H37Rv ATCC 27294, 96 h
In short: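 M. tuberculosis H37Rv (ATCC 27294) in BACTEC 12B medium, tested by Microplate Alamar Blue Assay across a range of lower concentrations. MIC is the lowest concentration giving a 90% reduction in fluorescence versus controls. Rifampicin was the reference.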

[3] = test system: Vero; assay: Cytotoxicity against african green monkey Vero cells after 72 hrs by MTT assay; format: cell-based; conditions: Chlorocebus sabaeus
In short: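 VERO cells were exposed to compound for 72 h. Viability was read from cellular conversion of MTT to formazan (CellTiter 96 non-radioactive proliferation assay), and the IC50 was determined.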

[4] = Selectivity ratio of IC50 for Vero cells to MIC for Mycobacterium tuberculosis H37Rv ATCC 27294; format: functional
In short: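 SI is the ratio of the IC50 measured in VERO cells (72 h MTT) to the MIC against M. tuberculosis H37Rv (MABA, 90% fluorescence reduction). An SI of 10 or more counts as active at the second screening level.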

Compound	Activity [1]	MIC [2] [µg/mL]	IC50 [3] [µg/mL]	Selectivity ratio [4]
COc1ccc(CCNC(=O)c2c(C)[n+]([O-])c3ccc(OC)cc3[n+]2[O-])cc1	>=90%	16.9 (≈ 44 µM)		
COc1ccc(CNC(=O)c2c(C)[n+]([O-])c3ccccc3[n+]2[O-])cc1	>=90%	2.85 (≈ 8.39 µM)	> 30	>10.537
Cc1c(C(=O)NCCc2ccccc2)[n+]([O-])c2cc(F)ccc2[n+]1[O-]	>=90%	0.504 (≈ 1.48 µM)	> 100	>198.41
COc1ccc(CCNC(=O)c2c(C)[n+]([O-])c3cc(Cl)c(Cl)cc3[n+]2[O-])cc1	>=90%	0.454 (≈ 1.08 µM)	> 30	>66.079
Cc1c(C(=O)NCc2ccccc2)[n+]([O-])c2cc(Cl)ccc2[n+]1[O-]	>=90%	0.433 (≈ 1.26 µM)	> 100	>230.94
Cc1c(C(=O)NCc2ccccc2)[n+]([O-])c2cc(C(F)(F)F)ccc2[n+]1[O-]	>=90%	0.406 (≈ 1.08 µM)	> 100	>246.3
COc1ccc(CCNC(=O)c2c(C)[n+]([O-])c3cc(C)c(C)cc3[n+]2[O-])cc1	>=90%	> 100		
Cc1c(C(=O)NCCc2ccccc2)[n+]([O-])c2cc(C(F)(F)F)ccc2[n+]1[O-]	>=90%	1.15 (≈ 2.95 µM)	> 30	>26.019
COc1ccc(CNC(=O)c2c(C)[n+]([O-])c3ccc(C(F)(F)F)cc3[n+]2[O-])cc1	>=90%	0.999 (≈ 2.45 µM)	> 30	>30.03
COc1ccc(CCNC(=O)c2c(C)[n+]([O-])c3cc(F)c(F)cc3[n+]2[O-])cc1	>=90%	2.06 (≈ 5.29 µM)	> 30	>14.577
COc1ccc(CNC(=O)c2c(C)[n+]([O-])c3cc(Cl)c(Cl)cc3[n+]2[O-])cc1	>=90%			
Cc1c(C(=O)NCCc2ccccc2)[n+]([O-])c2cc(Cl)ccc2[n+]1[O-]	>=90%	< 0.2	> 100	>500
COc1ccc(CCNC(=O)c2c(C)[n+]([O-])c3ccccc3[n+]2[O-])cc1	>=90%	3.46 (≈ 9.8 µM)	> 30	>8.6605
Cc1c(C(=O)NCCc2ccccc2)[n+]([O-])c2cc(F)c(F)cc2[n+]1[O-]	>=90%	0.517 (≈ 1.44 µM)	> 30	>58.027
Cc1ccc2c(c1)[n+]([O-])c(C(=O)NCCc1ccccc1)c(C)[n+]2[O-]	>=90%	8.62 (≈ 25.6 µM)	> 100	>11.6
Cc1cc2c(cc1C)[n+]([O-])c(C(=O)NCCc1ccccc1)c(C)[n+]2[O-]	>=90%	16.4 (≈ 46.6 µM)		
COc1ccc(CNC(=O)c2c(C)[n+]([O-])c3ccc(Cl)cc3[n+]2[O-])cc1	>=90%			
Cc1c(C(=O)NCCc2ccccc2)[n+]([O-])c2cc(Cl)c(Cl)cc2[n+]1[O-]	>=90%	< 0.195	> 30	>153.84
COc1ccc(CNC(=O)c2c(C)[n+]([O-])c3ccc(F)cc3[n+]2[O-])cc1	>=90%	1.51 (≈ 4.22 µM)	> 30	>19.893

Compound	Activity [1]	MIC [2] [µg/mL]	IC50 [3] [µg/mL]	Selectivity ratio [4]
CO[C@H]1/C=C/O[C@@]2(C)Oc3c(C)c(O)c4c(O)c(c(/C=N/N5CCN(C)CC5)c(O)c4c3C2=O)NC(=O)/C(C)=C\C=C\[C@H](C)[C@H](O)[C@@H](C)[C@@H](O)[C@@H](C)[C@H](OC(C)=O)[C@@H]1C [RIFAMPIN]		0.015 (≈ 0.0182 µM)	> 100	>800
Cc1c(C(=O)NCc2ccccc2)[n+]([O-])c2cc(F)c(F)cc2[n+]1[O-]	>=90%	1.73 (≈ 5 µM)	18.4 (≈ 53.2 µM)	10.64
Cc1c(C(=O)NCc2ccccc2)[n+]([O-])c2ccccc2[n+]1[O-]	>=90%	2.61 (≈ 8.42 µM)	> 100	>38.372
Cc1ccc2c(c1)[n+]([O-])c(C(=O)NCc1ccccc1)c(C)[n+]2[O-]	>=90%	4.21 (≈ 13 µM)	> 100	>23.77
COc1ccc(CCNC(=O)c2c(C)[n+]([O-])c3ccc(C(F)(F)F)cc3[n+]2[O-])cc1	>=90%	1.43 (≈ 3.39 µM)	> 30	>21.023
COc1ccc(CNC(=O)c2c(C)[n+]([O-])c3ccc(C)cc3[n+]2[O-])cc1	>=90%	8.9 (≈ 25.2 µM)	> 30	>3.3696
COc1ccc(CCNC(=O)c2c(C)[n+]([O-])c3ccc(F)cc3[n+]2[O-])cc1	>=90%	< 0.195	> 30	>153.84
Cc1cc2c(cc1C)[n+]([O-])c(C(=O)NCc1ccccc1)c(C)[n+]2[O-]	>=90%	> 100		
Cc1c(C(=O)NCCc2ccccc2)[n+]([O-])c2ccccc2[n+]1[O-]	>=90%	3.05 (≈ 9.43 µM)	> 100	>32.81
COc1ccc2c(c1)[n+]([O-])c(C(=O)NCCc1ccccc1)c(C)[n+]2[O-]	>=90%	13.7 (≈ 38.7 µM)		
COc1ccc(CNC(=O)c2c(C)[n+]([O-])c3cc(F)c(F)cc3[n+]2[O-])cc1	>=90%	0.764 (≈ 2.04 µM)	16.6 (≈ 44.2 µM)	21.734
Cc1c(C(=O)NCc2ccccc2)[n+]([O-])c2cc(F)ccc2[n+]1[O-]	>=90%	1.52 (≈ 4.65 µM)	> 100	>65.7
COc1ccc(CNC(=O)c2c(C)[n+]([O-])c3cc(C)c(C)cc3[n+]2[O-])cc1	>=90%	> 100		
COc1ccc2c(c1)[n+]([O-])c(C(=O)NCc1ccccc1)c(C)[n+]2[O-]	>=90%	12.3 (≈ 36.4 µM)		
COc1ccc(CCNC(=O)c2c(C)[n+]([O-])c3ccc(C)cc3[n+]2[O-])cc1	>=90%	8.85 (≈ 24.1 µM)	> 30	>3.389
COc1ccc(CCNC(=O)c2c(C)[n+]([O-])c3ccc(Cl)cc3[n+]2[O-])cc1	>=90%	< 0.195	> 30	>153.84
COc1ccc(CNC(=O)c2c(C)[n+]([O-])c3ccc(OC)cc3[n+]2[O-])cc1	>=90%	12 (≈ 32.5 µM)		
Cc1c(C(=O)NCc2ccccc2)[n+]([O-])c2cc(Cl)c(Cl)cc2[n+]1[O-]	>=90%	< 0.2	> 100	>500
